Screening data from PubChem.
HSF1 inhib: HSF1 inhibition; NIH3T3-HGL HSE-luciferase, MG132-induced, luminescence 8 h; stronger effect = lower value; activity change, negative = inhibition, % at 7.5 µM (by protocol); 300,000 compounds, 0.77% hits; AID 2098;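 active means more than half of replicate wells show activity change below -50%, luminescence cut by over half; inconclusive means some wells, but at most half, below -50%; inactive means no replicate well below -50%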;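 further: luciferase reports HSF-1 transcriptional activity via heat shock element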
AI-2 QS mod: modulates the Vibrio harveyi AI-2 quorum sensing system; Vibrio harveyi JMH597 AI-2 luminescence/OD600 ratio, 9 h; stronger effect = lower value; strain lacks LuxN and CqsS sensors; 0 = neutral-control median; activity change, % at 7.5 µM; 300,000 compounds, 0.4% hits; in the data active means activity change below about -75%, passing the limit was not always enough; inconclusive means no clear call, values can overlap the other calls;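 further: luminescence divided by OD600 gain over 9 h not by final OD600 alone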
HSF1 activator: increases HSF-1 driven luciferase reporter signal | NIH3T3-HGL HSF-1 luciferase reporter, MG132, 8 h; 100% = twice DMSO control signal | activation, % at 9 µM | 300,000 compounds, 1.7% hits | AID 504408;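 active means mean replicate activation of at least 50% with a set share of replicates each reaching 50%; inconclusive means only one of those two conditions met; inactive means mean below 50% and too few replicates reaching it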
core dimer inh: HCV core protein dimerization inhibition; TR-FRET GST/Flag-core106 dimerization, 1536-well; 300,000 compounds, 0.33% hits; AID 1899; inhibition, % at 5 µM;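 active means inhibition above the mean of all tested compounds plus 3 SD, set per screening campaign, cut at about 45% in these data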
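Assay system: tagged HCV core106 pair (GST and Flag); medium: KF-containing HEPES buffer, pH 7.45, DTT, CHAPS, BSA; also added: Eu donor and XL665 acceptor anti-tag antibodies; dosing: 5 µM single dose; timing: compound-protein-antibody incubation 4 h at 22.5 °C; signal: TR-FRET 671 and 617 nm emission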
PHOSPHO1 inh: inhibitors of human PHOSPHO1 phosphatase; Q8TCT1; recombinant PHOSPHO1, absorbance phosphatase assay; inhibition, % at 13.3 µM; 290,000 compounds, 1.1% hits; AID 1565; in the data active means inhibition above about 60%
Target sequence (Q8TCT1 whole entry, looked up): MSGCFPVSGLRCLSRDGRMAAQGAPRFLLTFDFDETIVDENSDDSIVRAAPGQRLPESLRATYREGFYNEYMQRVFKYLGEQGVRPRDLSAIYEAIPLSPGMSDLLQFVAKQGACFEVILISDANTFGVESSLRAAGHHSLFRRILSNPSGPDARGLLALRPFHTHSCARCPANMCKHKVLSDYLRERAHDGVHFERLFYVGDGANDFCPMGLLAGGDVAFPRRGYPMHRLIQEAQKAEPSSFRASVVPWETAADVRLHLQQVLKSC
ALR inh: blocks human ALR sulfhydryl oxidase activity. AID 485317. purified ALR, DTT oxidation, H2O2 HRP-luminol luminescence. inhibition, % (test concentration not listed). 290,000 compounds, 3.8% hits;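 active means mean replicate inhibition above about 79%, with every replicate also reaching it, limit read from the data; inconclusive means only one of the two criteria met; inactive means mean below limit and not every replicate reaching it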
Target sequence (P55789 whole entry, looked up): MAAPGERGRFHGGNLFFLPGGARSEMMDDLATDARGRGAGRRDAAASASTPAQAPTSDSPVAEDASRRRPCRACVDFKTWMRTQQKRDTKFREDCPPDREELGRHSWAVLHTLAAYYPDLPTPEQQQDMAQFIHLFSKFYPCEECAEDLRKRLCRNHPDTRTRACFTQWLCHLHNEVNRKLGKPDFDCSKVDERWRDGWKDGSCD
Each line names hits and unclear results; the compound was inactive in the other large screens. Compounds with a hit are over-represented: about 6.8% of the library has one in this group of screens.

Cc1cccc(NC(=O)c2ccc(COc3ccc4ccccc4c3)o2)n1	HSF1 activator 68
CCC(=O)Nc1cc(C(F)(F)F)ccc1N1CCOCC1	none
CCCCC1=CC2=CC(=O)C(C)(OC(=O)C3CCCC3)C(=O)C2=CO1 (stereo unspecified)	none
CC1CCN(S(=O)(=O)c2ccc(C(C)C)cc2)CC1	AI-2 QS mod -88
O=c1ccc2ccc(Oc3ccc([N+](=O)[O-])cc3[N+](=O)[O-])cc2o1	HSF1 activator 68
CC1=Nc2ccc(C)c3nc(C)cc(c23)N1c1ccc(C)cc1	HSF1 inhib -53.4 (no result: PHOSPHO1 inh)
CNC(=S)N1CCN(c2ccc(OC)cc2)CC1	ALR inh 96
CC(C)CC1Nc2ncnc(N3CCN(c4ccccc4)CC3)c2N(Cc2ccc(Cl)cc2)C1=O (stereo unspecified)	none (no result: PHOSPHO1 inh)
COC(=O)c1ccccc1NC(=S)NC(=O)c1ccccc1	AI-2 QS mod inconclusive, ALR inh 98.2
CC(=O)c1cccc(CN2CCN(Cc3ccc(C)cc3)C(CCO)C2)c1 (stereo unspecified)	none
O=C(OCc1ccc(Br)cc1)c1ccncc1	none
COc1ccc(-c2nc(SC(CC(=O)NCCN3CCOCC3)c3cccs3)n[nH]2)cc1 (stereo unspecified)	ALR inh 97
CN(C)c1ccc(/C=N/NC(=O)CNC(=O)c2ccc3c(c2)OCCO3)cc1	ALR inh 98
Cc1ccc(C(=O)Nc2ccc(N3CCN(C)CC3)cc2)cc1C	HSF1 inhib -51
CCN1CCN(C(=O)/C=C/c2ccc(C)o2)CC1	none
CCN(CC(=O)NCc1ccncc1)S(=O)(=O)c1ccc(OC)cc1	none
O=C(Nc1ccc(S(=O)(=O)Nc2cnc3ccccc3n2)cc1)c1ccc([N+](=O)[O-])cc1Cl	none
O=C(NC12CC3CC(CC(C3)C1)C2)c1ccc(=O)oc1	none (no result: ALR inh)
O=C(NCc1cccs1)Nc1cccc(Cl)c1	AI-2 QS mod -91 (no result: PHOSPHO1 inh)
Oc1ccc(-c2n[nH]c(C(F)(F)F)c2-c2ccccc2)c(O)c1	ALR inh 97.3
Cc1ccc(C(=O)NC(=S)NNC(=O)c2cccc([N+](=O)[O-])c2)cc1	AI-2 QS mod inconclusive, ALR inh 99 (no result: core dimer inh)
Cc1c(C(=O)O)c2cc(O)ccc2n1-c1ccccc1	ALR inh 80
CCCCNC(=O)c1onc(CSc2cccc3ccccc23)c1C(=O)O	ALR inh 98
O=C(NC1CC2CCC(C1)N2Cc1nnnn1Cc1ccco1)NC12CC3CC(CC(C3)C1)C2 (stereo unspecified)	ALR inh 79.7
O=C(CCCn1c(=S)[nH]c2ccsc2c1=O)Nc1ccc2c(c1)OCO2	none (no result: AI-2 QS mod)
CCOC(=O)N1CCN(C(=O)c2cn(CC)c3ccc(S(=O)(=O)N4CCCCC4)cc3c2=O)CC1	none (no result: ALR inh)
Cc1cccc(N(CC(=O)Nc2ccccc2-c2ccccc2)S(=O)(=O)c2ccccc2)c1C	HSF1 activator 53
CC(C)(C)c1ccc(OCC(=O)Nc2ccncc2)c(Br)c1	none (no result: ALR inh)
CN(Cc1ccccc1)C(=O)COC(=O)c1ccc(S(=O)(=O)N(C)C)cc1	AI-2 QS mod inconclusive
CCOC(=O)Cc1cc(-c2ccccc2)nc2ccc3ccccc3c12	none
O=[N+]([O-])c1cc2c(c(CSc3nnc(Nc4ccccc4)s3)c1)OCOC2	PHOSPHO1 inh 100 (no result: ALR inh)
O=C(CSc1nnc(C2CC2)n1Cc1ccccc1)c1cc2ccccc2o1	PHOSPHO1 inh 97.1
Cc1nc(C(=O)NCc2ccccc2)sc1C1(C)CC(c2ccccc2)=NO1 (stereo unspecified)	none (no result: ALR inh)
C/C(CC(=O)Nc1ccc(C)c(Cl)c1)=N\NC(=O)c1cccc(O)c1	none
O=C(CCCNC(=O)/C(=C\c1ccccc1F)NC(=O)c1ccccc1)OCc1ccccc1	HSF1 inhib -56
CCn1c(Cc2ccccc2)nnc1SCC(=O)NC(C)(C)C	none (no result: ALR inh)
COc1ccc(NS(=O)(=O)c2cccc(NC(=O)COc3ccc(OC)cc3)c2)cc1	AI-2 QS mod -83
Cn1c(NCc2ccccc2O)nc2ccccc21	none
Cc1ccc(CN2CCN(Cc3cc4ccccc4o3)CC2CCO)cc1 (stereo unspecified)	HSF1 inhib -75 (no result: ALR inh)
O=S(=O)(NCCc1ccccn1)c1ccc(F)c(F)c1	none
CCCCCCCCN1[C@@H](CC(=O)OC)c2cc(F)ccc2S1(=O)=O	none (no result: PHOSPHO1 inh)
Cc1cccnc1Sc1c([N+](=O)[O-])ncn1C	none
Cc1cc(=O)[nH]c(SCC(=O)Nc2ccc(S(=O)(=O)N3CCCCC3)cc2)n1	ALR inh 98
N#Cc1cccc(NCC(=O)Nc2ccc3c(c2)OCCO3)c1	HSF1 activator 68
CNCc1ccccc1Sc1ccc(O)c(O)c1	ALR inh 98.7
CCOC(=O)C1C(=O)C=C(/C=C/c2ccc(N(C)C)cc2)CC1c1ccccc1 (stereo unspecified)	none
Cc1cc2nc3c(=O)n(CCc4ccccc4)c(=O)[nH]c3nc2cc1N	HSF1 activator 59
COc1ccc2c(c1OC)C(=O)OC2N1C(=O)CC[C@H]1C(=O)Nc1ccc(F)cc1F (stereo partly specified)	none (no result: ALR inh)
NC(=O)C1CCN(C(=O)c2cc3ccccc3cc2O)CC1	none (no result: PHOSPHO1 inh)
CC1CCN(C(=O)c2ncn(C)c2C(=O)N2CCC(C)CC2)CC1	none (no result: HSF1 inhib, AI-2 QS mod, HSF1 activator, core dimer inh, PHOSPHO1 inh)
NC1=NC(=O)/C(=C/c2ccc(OCC(=O)O)cc2)S1	none (no result: core dimer inh)
COc1ccc(NC(=O)N(C)C[C@H]2Oc3ccc(NC(=O)Cc4ccccc4)cc3CC(=O)N([C@H](C)CO)C[C@H]2C)cc1	none (no result: HSF1 inhib, AI-2 QS mod, HSF1 activator, core dimer inh, PHOSPHO1 inh)
Cc1c(C(=O)Nc2ccccc2)sc2nc(-c3ccccc3)cn12	HSF1 activator 55
Cc1ccc(NC(=O)CSc2nc(=O)n(CCCN3CCOCC3)c3c2CCCC3)cc1F	ALR inh 97 (no result: PHOSPHO1 inh)
COc1ccc2[nH]c3c(=O)n(CCCN4CCOCC4)cnc3c2c1	HSF1 inhib -63.4
O=C(O)C[C@H]1c2cc(C(F)(F)F)ccc2S(=O)(=O)N1C1CCN(Cc2ccccc2)CC1	none (no result: PHOSPHO1 inh, ALR inh)
O=C(C[C@@H]1C/C=C\C[C@H](Cc2ccc(F)cc2)C(=O)OC[C@H]2CCCN2C1=O)N[C@H](CO)Cc1ccccc1	none (no result: HSF1 inhib, AI-2 QS mod, HSF1 activator, core dimer inh, PHOSPHO1 inh)
COc1ccc(CNC(=O)C(C)n2ccc3cc(S(=O)(=O)N4CCCCCC4)ccc32)cc1 (stereo unspecified)	none
CCN1CC(CN(C)Cc2nc(COc3ccccc3)no2)CC1=O (stereo unspecified)	HSF1 activator 55
COc1ccc2nc3sc(C(=O)NCCCN4CCc5ccccc5C4)cc3cc2c1	none
COc1ccc(N2CCN(CCCNC(=O)C3(S(=O)(=O)c4ccc(Cl)cc4)CC3)CC2)cc1	ALR inh 85
CSc1nc2ccc(NS(=O)(=O)c3ccc(CNC(C)=O)cc3)cc2s1	none (no result: HSF1 inhib, AI-2 QS mod, HSF1 activator, core dimer inh, PHOSPHO1 inh)
COc1ccc(Cc2nn3c(-c4ccccc4OC)nnc3s2)cc1	none
CCOC(=O)C(=Cc1ccc(OCc2ccc([N+](=O)[O-])cc2)c(OC)c1)C(=O)OCC	HSF1 activator 77
CCOc1ccc(CCNC(=O)CSC(=S)N2CCCC2)cc1OCC	none (no result: PHOSPHO1 inh, ALR inh)
O=C(NNS(=O)(=O)c1ccc([N+](=O)[O-])cc1)c1ccc2ccccc2c1O	ALR inh 98 (no result: HSF1 inhib, HSF1 activator, core dimer inh)
CCOC(=O)CC(NS(=O)(=O)c1ccc2[nH]cc(C(=O)O)c(=O)c2c1)c1ccc(OCC)c(OC)c1 (stereo unspecified)	HSF1 activator 88
